Bioassay records as filed in PubChem BioAssay.
Hits are enriched below; roughly 5.2% of the tested compounds scored in any of these assays.
ALR H2O2 inh: human ALR oxidase inhibition via reduced H2O2. P55789. purified ALR, DTT oxidation, H2O2 HRP-luminol luminescence. inhibition, % (no concentration beside the values). actives 3.8% (n = 290,000);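 active = mean replicate inhibition above about 79%, with every replicate also reaching it, limit read from the data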
Target sequence (P55789 whole entry, looked up): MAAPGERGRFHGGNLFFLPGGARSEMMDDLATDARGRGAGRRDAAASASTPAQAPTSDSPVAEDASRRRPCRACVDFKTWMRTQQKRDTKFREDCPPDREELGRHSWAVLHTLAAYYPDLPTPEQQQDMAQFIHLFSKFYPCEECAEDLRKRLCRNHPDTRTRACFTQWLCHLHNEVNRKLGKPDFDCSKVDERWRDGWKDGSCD
ZTA counter: counter-screen for EBNA-1 inhibitors: inhibitors of Epstein-Barr virus ZTA | actives 0.15% (n = 320,000) | AID 2234 | P03206 | inhibition, % at 11 µM | ZTA-DNA binding, fluorescence polarization; in the data active = inhibition above about 33%
Target sequence (P03206 whole entry, looked up): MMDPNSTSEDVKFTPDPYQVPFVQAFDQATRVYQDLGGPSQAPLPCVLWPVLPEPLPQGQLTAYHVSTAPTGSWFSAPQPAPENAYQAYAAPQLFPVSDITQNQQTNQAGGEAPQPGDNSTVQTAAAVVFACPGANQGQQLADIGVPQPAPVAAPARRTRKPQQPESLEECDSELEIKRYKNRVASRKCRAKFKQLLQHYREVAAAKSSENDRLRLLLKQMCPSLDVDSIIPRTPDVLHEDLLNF
NS3 helicase inh: HCV NS3 helicase inhibition | NS3 helicase DNA unwinding, Cy5 molecular beacon fluorescence | inhibition, % at 10.9 µM | actives 0.56% (n = 290,000);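 active = inhibition above the mean of all tested compounds plus 3 SD, set per campaign, cut at about 35% in these data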;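 also: 0% = DMSO wells and 100% = thioflavine S control wells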
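Measured by: Cy5 fluorescence, 0 and 60 min reads / Assay system: NS3 helicase fragment of HCV / Control set: low DMSO, high thioflavine S at 110 µM / Times: 1 h reaction at 25 °C, ATP-initiated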
EBNA-1 inhibitor: blocks EBNA-1 binding to DNA; inhibition, % at 14.8 µM; actives 0.34% (n = 300,000); EBNA-1 DNA binding, fluorescence polarization; in the data active = inhibition above about 28%
core dimer inh: blocks dimerization of HCV core protein | inhibition, % at 5 µM | actives 0.33% (n = 300,000) | TR-FRET GST/Flag-core106 dimerization, 1536-well;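 active = inhibition above the mean of all tested compounds plus 3 SD, set per screening campaign, cut at about 45% in these data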
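Test system: GST/Flag-tagged HCV core106 proteins; Medium: KF-containing HEPES buffer, pH 7.45, DTT, CHAPS, BSA; Times: compound-protein-antibody incubation 4 h at 22.5 °C; Detection: TR-FRET 671 and 617 nm emission; Benchmarks: wells lacking GST-core106 and wells with excess unlabelled core106.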
M18AAP inhibitor: blocks P. falciparum M18 aspartyl aminopeptidase. actives 1.2% (n = 290,000). recombinant PfM18AAP, H-Glu-NHMec fluorogenic cleavage. inhibition, % at 7.35 µM;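 active = inhibition above the campaign mean inhibition over all tested compounds plus 3 SD, cut at about 28% in these data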;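 also: 0% = plate median of test compound wells and 100% = 2 mM ZnCl2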
* marks the source's active call; other numbers are inactive results; / = not tested or not shown.

SMILES	ALR H2O2 inh	ZTA counter	NS3 helicase inh	EBNA-1 inhibitor	core dimer inh	M18AAP inhibitor
C/C(=N\NC(=O)C(c1ccccc1)c1ccccc1)c1ccc(O)cc1	90*	-1	0	-7	4	7
COC(=O)c1sc(-c2ccc(C(C)(C)C)cc2)cc1NC(=O)c1ccccc1C(=O)O	92*	15	0	5	26	3
CC1=C(C(=O)OCCC(C)C)C(c2ccc3c(c2)OCO3)NC(=O)N1 (stereo not drawn)	-1	/	-8	/	/	-6
COc1ccc(-n2cnc3cc(NCc4cccs4)ccc32)cc1	95*	-31	-23	-11	-2	-1
CCOC(=O)c1ccc(N2C(=O)CC(Sc3ncccn3)C2=O)cc1 (stereo not drawn)	2	1	-2	-3	5	0
CCNC(=O)Nc1cc(OC)c(OC)cc1C(=O)O	-9	3	5	3	0	11
O=C(C1=NNCC1c1ccccc1)C1OC1c1ccccc1 (stereo not drawn)	17	-3	7	-3	-6	21
CCCN(CCC)CCNC(=O)C1CCN(Cc2nc(-c3ccc(Cl)cc3)oc2C)CC1	-6	-6	-30	-1	-8	3
COC(=O)c1ccsc1NC(=O)CN1CCN(c2ncccn2)CC1	-6	8	-4	-1	1	4
COc1c(-c2ccc(O)c(O)c2)oc2cc(O)cc(O)c2c1=O	98*	8	/	-14	-12	/
COc1ccc(/C=N/NC(=O)OC(C)(C)C)cc1OC	95*	-19	3	1	-12	-8
Cc1ccc(-n2nc3c(=O)n(CC(=O)NCc4cccs4)nc(C)c3c2C)cc1	-1	6	-3	-4	0	0
O=C(N/C(=C\c1cccc(Br)c1)C(=O)N1CCCCC1)c1ccco1	-1	-8	-8	2	2	-6
CCn1c2ccccc2c2cc(NC(=O)Cc3ccc(S(=O)(=O)N4CCOCC4)s3)ccc21	1	15	-26	9	60*	-17
Cc1nc2ccc(-c3nc4ccc(N)cc4[nH]3)cc2[nH]1	100*	-4	-18	-7	-24	11
Cc1ccc(CNC2CCCCC2)s1	-11	4	6	10	-1	-6
COc1cc(/C=C(/C(=O)c2cccs2)c2nc3ccccc3[nH]2)cc(OC)c1O	100*	-19	1	-6	0	17
Cc1cc(N)n2ncc(-c3ccccc3)c2n1	90*	1	0	9	-19	1
Cc1ccc(NC(=O)CSCc2cc(=O)n3ccsc3n2)cc1	58	-2	11	6	2	-2
CN(CC(=O)Nc1ccccc1Br)C(=O)c1ccccc1-c1nc2ccccc2s1	-9	-7	4	11	12	-3
CCOc1cc(O)c(-c2[nH]ncc2-c2nc(C)cs2)cc1CC	/	-9	-19	4	2	5
Nc1cc(=O)[nH]c(SCC(=O)Nc2cccc(S(=O)(=O)N3CCCCC3)c2)n1	44	/	/	/	/	/
CCCNC(=O)N1CCN(c2nc(C(C)C)c3c(c2C#N)CC(C)(C)OC3)CC1	-5	-4	2	15	9	-12
CCCCN(C(=O)COC(=O)COc1c(C)cc(C)cc1C)c1c(N)n(CCC)c(=O)[nH]c1=O	-39	5	/	4	1	/
CCOc1cccc(CN2CCCC(N3CCc4cc(OC)c(OC)cc4C3)C2)c1O (stereo not drawn)	8	-2	-9	1	-1	17
SMILES	ALR H2O2 inh	ZTA counter	NS3 helicase inh	EBNA-1 inhibitor	core dimer inh	M18AAP inhibitor
COc1cccc(/C=N/Nc2ncnc3c2[nH]c2ccc(C)cc23)c1OC	-7	13	-13	17	49*	9
COc1ccccc1NC(=O)c1cc2c(CO)cnc(C)c2oc1=Nc1ccc(OC)c(OC)c1	4	-6	-5	-7	-8	-2
CCN(CCCNC(=O)C1CCN(S(=O)(=O)N2CCC3(CC2)OCCO3)CC1)c1ccccc1	99*	-1	-4	9	-2	25
N#C/C(=N\Nc1ccccc1)C(N)=S	92*	9	17	7	-13	15
O=C(C1CCCC1)N1CCN=C1SCc1cccc([N+](=O)[O-])c1	99*	-13	1	12	6	18
Cc1nnc(SCC(=O)NC(=O)NCc2ccco2)n1Cc1ccccc1	-5	0	9	1	62*	7
C=CCn1c(N)c(C(=O)N2CCN(C)CC2)sc1=S	99*	13	-1	9	-3	-2
O=C(O)c1cn(-c2ccccc2)nc1C(=O)O	-24	-1	2	6	-1	-5
Cc1ccc(C(=O)NCC(=O)OCCCOC(=O)CNC(=O)c2ccc(C)cc2)cc1	/	1	/	2	3	/
CC(=O)N1Cc2cc(N)ccc2Oc2ccccc21	89*	-3	1	6	7	-1
COC(=O)CSc1n[nH]c(=S)s1	30	2	2	11	-3	22
O=C(O)c1ccc(N=N/C(=N\Nc2ccc(C(=O)O)cc2)c2ccccc2)cc1	98*	12	/	6	-25	/
COc1ccc(CS(=O)(=O)CC(C)(O)c2ccccc2Cl)cc1 (stereo not drawn)	-2	-3	-9	-5	0	1
O=C(CCC(=O)N1CCN(c2cccc(Cl)c2)CC1)N1CCN(c2ccccc2)CC1	98*	1	-14	-2	-1	-12
COc1ccc(NC(=S)NC2CCCCC2)cn1	-9	-1	2	7	-3	-3
C/C(=N/NC(=O)c1ccc(-c2ccccc2)cc1)c1cc(O)cc(O)c1	99*	/	2	/	/	-3
CN(CC(=O)NC1(C)CCS(=O)(=O)C1)S(=O)(=O)c1ccc(Cl)cc1 (stereo not drawn)	/	8	/	-7	-3	/
CC(Sc1ccc2c(c1)OCCO2)C(=O)Nc1ccc2c(c1)OCO2 (stereo not drawn)	/	-13	3	-5	-3	9
COC(=O)c1sc(-c2ccc(Cl)cc2)cc1NC(=O)c1ccccc1C(=O)O	97*	19	18	7	24	0
CSc1nsc(SCC(=O)Nc2ccc3c(c2)OCCO3)n1	98*	1	5	-1	-7	-7
CCCOc1ccc(Cn2c(C)nc([N+](=O)[O-])c2SCC(O)COC)cc1[N+](=O)[O-] (stereo not drawn)	99*	-22	-6	1	2	-8
CCN(CC)Cc1c(C(=O)N2CCc3ccccc3C2)nc2ccc(Cl)cn12	0	7	1	4	7	2
COc1cccc(N2CCN(c3ccc4nnc(CCC(=O)Nc5ncccc5C)n4n3)CC2)c1	99*	-8	8	-7	-1	1
O=C(NCN1CCN(c2ccccc2)CC1)c1cnccn1	98*	-3	2	-8	0	-8
Cc1nc(N)sc1N=Nc1ccc(F)cc1	98*	5	-1	-6	3	8
